Source: ChEMBL document CHEMBL3272275, “Synthesis and antiinflammatory activity of some 1,2,3- and 1,2,4-triazolepropionic acids” (J Med Chem, 1978)

Key:
Rattus norvegicus [1] = experiment: Antiinflammatory activity against carrageenan/Evans blue dye-induced pleural effusion rat model assessed as reduction in pleural fluid volume at 0.4 mmol/kg, po administered 1 hr prior challenge measured 6 hrs post challenge relative to phenylbutazone; format: functional
Rattus norvegicus [2] = experiment: Antiinflammatory activity against carrageenan/Evans blue dye-induced pleural effusion rat model assessed as reduction in pleural fluid volume at 0.4 mmol/kg, po administered 1 hr prior challenge measured 6 hrs post challenge relative to control; format: functional; set-up: scale not given: the % may be the effect or the level left
How it was run: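 Oral dosing at 0.4 mmol/kg to groups of six rats, 1 h before intrapleural carrageenan plus Evans blue dye. Rats killed 6 h after the irritants and pleural fluid volume measured. Value is percent reduction in fluid volume relative to untreated controls.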

Rattus norvegicus [3] = experiment: Antiinflammatory activity in Freund's adjuvant-induced Lewis rat arthritis model assessed as reduction of paw volume at 0.2 mmol/kg, po qd administered on day 0 to day 21 of adjuvant challenge measured on day 7 by plethysmometry relative to control; format: functional; set-up: scale not given: the % may be the effect or the level left
Rattus norvegicus [4] = experiment: Antiinflammatory activity in Freund's adjuvant-induced Lewis rat arthritis model assessed as reduction of paw volume at 0.2 mmol/kg, po qd administered on day 0 to day 21 of adjuvant challenge measured on day 21 by plethysmometry relative to control; format: functional; set-up: scale not given: the % may be the effect or the level left
How it was run: (§1)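 Male Lewis rats (125-150 g) given an intradermal injection of 0.05 mL of 0.65% Mycobacterium tuberculosis suspension in Freund's adjuvant into the right hind plantar surface on day 0. Negative controls received mineral oil only. Dosing once daily by gavage, groups of six, days 0-21. Injected and uninjected hind-foot volume change over days 0-21 measured plethysmographically. Value is percent reduction relative to controls.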

Rattus norvegicus [5] = experiment: […] in Freund's adjuvant-induced Lewis rat arthritis model assessed as reduction of uninjected paw volume at 0.2 mmol/kg, po qd administered on day 0 to day 21 of adjuvant challenge measured on day 21 by plethysmometry relative to control; format: organism-based; set-up: scale not given: the % may be the effect or the level left; settings: in vivo; how it was run: as §1
Rattus norvegicus [6] = experiment: Antiinflammatory activity against carrageenan/Evans blue dye-induced pleural effusion rat model assessed as reduction in pleural fluid volume at 0.83 mmol/kg, po administered 1 hr prior challenge measured 6 hrs post challenge relative to control; format: functional; set-up: scale not given: the % may be the effect or the level left
Rattus norvegicus [7] = experiment: Antiinflammatory activity in Freund's adjuvant-induced Lewis rat arthritis model assessed as reduction of paw volume at 72 mg/kg, po qd administered on day 0 to day 21 of adjuvant challenge measured on day 7 by plethysmometry relative to control; format: functional; set-up: scale not given: the % may be the effect or the level left
Rattus norvegicus [8] = experiment: Antiinflammatory activity in Freund's adjuvant-induced Lewis rat arthritis model assessed as reduction of paw volume at 72 mg/kg, po qd administered on day 0 to day 21 of adjuvant challenge measured on day 21 by plethysmometry relative to control; format: functional; set-up: scale not given: the % may be the effect or the level left; how it was run: as §1
Rattus norvegicus [9] = experiment: […] in Freund's adjuvant-induced Lewis rat arthritis model assessed as reduction of uninjected paw volume at 72 mg/kg, po qd administered on day 0 to day 21 of adjuvant challenge measured on day 21 by plethysmometry relative to control; format: organism-based; set-up: dose 72 mg/kg, route oral; scale not given: the % may be the effect or the level left; settings: in vivo; how it was run: as §1

| Structure (SMILES) | fold change (FC) (Rattus norvegicus [1]) | Activity (Rattus norvegicus [2]) [%] | Activity (Rattus norvegicus [3]) [%] | Activity (Rattus norvegicus [4]) [%] | Activity (Rattus norvegicus [5]) [%] | Activity (Rattus norvegicus [6]) [%] | Activity (Rattus norvegicus [7]) [%] | Activity (Rattus norvegicus [8]) [%] | Activity (Rattus norvegicus [9]) [%] |
| --- | --- | --- | --- | --- | --- | --- | --- | --- | --- |
| O=C(O)CCn1nnc(-c2ccccc2)n1 | 0.9 | – | – | – | – | – | – | – | – |
| O=C(O)CCn1nc(-c2ccccc2)c(-c2ccccc2)n1 | – | 26 | 21 | 23 | 34 | – | – | – | – |
| Cc1cccc(-c2cnn(CCC(=O)O)n2)c1 | – | -1.3 | 13 | 4.5 | 9.6 | – | – | – | – |
| Cl.O=C(O)CCn1ncc(-c2cccnc2)n1 | – | -1.3 | – | – | – | – | – | – | – |
| Cc1nn(CCC(=O)O)nc1-c1ccccc1 | – | 17 | – | – | – | – | – | – | – |
| O=C(O)CCCn1ncc(-c2ccccc2)n1 | – | 13 | -1.8 | 14 | 1.4 | – | – | – | – |
| O=C(O)Cn1ncc(-c2ccccc2)n1 | – | -5 | -17 | -9 | 45 | – | – | – | – |
| CC(=O)Nc1cccc(-c2cnn(CCC(=O)O)n2)c1 | – | -3.2 | 8.1 | -0.1 | -24 | – | – | – | – |
| O=C(O)CCn1ncc(-c2cc(Cl)cc(Cl)c2)n1 | – | 0 | 35 | 33 | 38 | – | – | – | – |
| O=C(O)CCn1ncc(-c2cccc(Br)c2)n1 | – | 29 | 19 | 30 | 25 | – | – | – | – |
| O=C(O)CCn1ncc(-c2cccc(Cl)c2)n1 | – | 19 | 28 | 42 | 26 | – | – | – | – |
| O=C(O)CCn1ncc(-c2ccccc2)n1 | – | 42 | 36 | 57 | 63 | – | – | – | – |
| O=C(O)/C=C/c1cnn(-c2cccc(Br)c2)n1 | – | 20 | 12 | 14 | 16 | – | – | – | – |
| O=C(O)/C=C/c1cnn(-c2cccc(Cl)c2)n1 | – | 18 | – | – | – | – | – | – | – |
| O=C(O)/C=C/c1cnn(-c2ccccc2)n1 | – | 13 | 14 | 20 | 42 | – | – | – | – |
| O=C(O)CCc1cnn(-c2cccc(Br)c2)n1 | – | 14 | 14 | 35 | 39 | – | – | – | – |
| O=C(O)CCc1cnn(-c2cccc(Cl)c2)n1 | – | 33 | 13 | 32 | 11 | – | – | – | – |
| O=C(O)CCc1cnn(-c2ccccc2)n1 | – | 28 | 9.1 | 24 | 36 | – | – | – | – |
| O=C(O)CCn1cc(-c2cccnc2)nn1 | – | 5.1 | 9.3 | 18 | -30 | – | – | – | – |
| CC(=O)Nc1cccc(-c2cn(CCC(=O)O)nn2)c1 | – | 9.9 | 1.7 | 20 | -19 | – | – | – | – |
| Nc1cccc(-c2cn(CCC(=O)O)nn2)c1 | – | 1.4 | 2.8 | 14 | -6.7 | – | – | – | – |
| CCOc1cccc(-c2cn(CCC(=O)O)nn2)c1 | – | 0.6 | 0.4 | -9 | -28 | – | – | – | – |
| Cc1cccc(-c2cn(CCC(=O)O)nn2)c1 | – | 0 | 10 | -7.8 | 22 | – | – | – | – |
| O=C(O)CCn1cc(-c2cccc(Br)c2)nn1 | – | 11 | 0 | 7.2 | 23 | – | – | – | – |

| Structure (SMILES) | fold change (FC) (Rattus norvegicus [1]) | Activity (Rattus norvegicus [2]) [%] | Activity (Rattus norvegicus [3]) [%] | Activity (Rattus norvegicus [4]) [%] | Activity (Rattus norvegicus [5]) [%] | Activity (Rattus norvegicus [6]) [%] | Activity (Rattus norvegicus [7]) [%] | Activity (Rattus norvegicus [8]) [%] | Activity (Rattus norvegicus [9]) [%] |
| --- | --- | --- | --- | --- | --- | --- | --- | --- | --- |
| O=C(O)CCn1cc(-c2cccc(Cl)c2)nn1 | – | -1.4 | -1.1 | 3.5 | -8.2 | – | – | – | – |
| O=C(O)CCn1cc(-c2cccc(F)c2)nn1 | – | 1.7 | -9.9 | -10 | 1.6 | – | – | – | – |
| O=C(O)CCn1cc(-c2ccccc2)nn1 | – | 0 | 8.9 | 2.2 | -12 | – | – | – | – |
| O=C(O)CCc1cn(-c2cccc(Cl)c2)nn1 | – | 10 | 10 | -4.9 | 21 | – | – | – | – |
| O=C(O)CCc1cn(-c2cccc(F)c2)nn1 | – | -4.1 | 22 | -2.4 | -2 | – | – | – | – |
| O=C(O)CCc1cn(-c2ccccc2)nn1 | – | 1.6 | 2.3 | -1.6 | -3.2 | – | – | – | – |
| Cc1cccc(-c2ncn(CC(=O)O)n2)c1 | – | 3 | 0.2 | -6 | -13 | – | – | – | – |
| Cc1cccc(-c2ncn(CCC(=O)O)n2)c1 | – | -3.2 | -5.1 | 7.1 | 50 | – | – | – | – |
| O=C(O)CCn1cnc(-c2cccc(Br)c2)n1 | – | 8.9 | 6.2 | 0.1 | 16 | – | – | – | – |
| O=C(O)CCn1cnc(-c2cccc(Cl)c2)n1 | – | 1.1 | 3 | 11 | 14 | – | – | – | – |
| O=C(O)CCn1cnc(-c2ccccc2)n1 | – | -3.7 | 4.4 | 8.6 | 10 | – | – | – | – |
| O=C(O)CCc1ncn(-c2cc(Cl)cc(Cl)c2)n1 | – | 5.2 | 23 | 30 | 71 | – | – | – | – |
| O=C(O)CCc1ncn(-c2cccc(Cl)c2)n1 | – | 7.5 | – | – | – | – | – | – | – |
| O=C(O)CCc1ncn(-c2ccccc2)n1 | – | 12 | 1.3 | -0.6 | -15 | – | – | – | – |
| Cc1cccc(-c2n[nH]c(CCC(=O)O)n2)c1 | – | -3 | – | – | – | – | – | – | – |
| O=C(O)CCc1nc(-c2cccc(Br)c2)n[nH]1 | – | -9 | -13 | -1.2 | 30 | – | – | – | – |
| O=C(O)CCc1nc(-c2cccc(Cl)c2)n[nH]1 | – | 2.9 | 3 | 3 | 3 | – | – | – | – |
| O=C(O)CCc1nc(-c2ccccc2)n[nH]1 | – | -1.7 | 9.1 | 4.2 | 30 | – | – | – | – |
| CC(=O)c1nn(CCC(=O)O)nc1-c1ccccc1 | – | 2.6 | 13 | -8 | -30 | – | – | – | – |
| CN(C)c1nn(CCC(=O)[O-])nc1-c1ccccc1.[Na+] | – | 0 | – | – | – | – | – | – | – |
| O=C(O)CCn1nncc1-c1ccccc1 | – | 5 | – | – | – | – | – | – | – |
| O=C(O)CCc1nnn(-c2cccc(Br)c2)n1 | – | 21 | 17 | 34 | 22 | – | – | – | – |
| CC(=O)Oc1ccccc1C(=O)O [ASPIRIN] | – | – | – | – | – | 29 | 37 | 5 | -11 |
| CCCCC1C(=O)N(c2ccccc2)N(c2ccccc2)C1=O [PHENYLBUTAZONE] | – | 28 | 33 | 39 | 36 | – | – | – | – |
